Test results published in article PMC9064169 (ACS chemical biology, 2021).
Numbering of substitutions follows the chain as printed. “Also recorded” adds a separate entry of the source. Like-named read-outs stand apart in the source and are kept apart here. Each block holds one molecule with its values, some of them ahead of it.

Experiments:
MN9D cells = experiment: Cytotoxicity / viability in MN9D cells; assay type: cell-based; conditions: 24 h treatment
[1] = Chemical stability in solution; assay type: physicochemical; conditions: observed during data acquisition; see references 26-28
[2] = molecular target: Nurr1 ligand binding domain (LBD) (Homo sapiens, UniProt P43354); experiment: Microscale thermophoresis
Procedure, shortened: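 KD for the Nurr1 LBD measured by microscale thermophoresis, with 0.1% of the surfactant Pluronic F127 present. To exclude non-specific binding by aggregates, the assay was repeated at increasing Pluronic F127 concentrations. Values are from three or more independent measurements ± SD.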

[3] = molecular target: T1, Arg563Ala mutant Nurr1 LBD (Homo sapiens, UniProt P43354, R563A); experiment: MST binding to Arg563Ala mutant Nurr1 LBD
T1 sequence (P43354 360-595 R563A limits assumed): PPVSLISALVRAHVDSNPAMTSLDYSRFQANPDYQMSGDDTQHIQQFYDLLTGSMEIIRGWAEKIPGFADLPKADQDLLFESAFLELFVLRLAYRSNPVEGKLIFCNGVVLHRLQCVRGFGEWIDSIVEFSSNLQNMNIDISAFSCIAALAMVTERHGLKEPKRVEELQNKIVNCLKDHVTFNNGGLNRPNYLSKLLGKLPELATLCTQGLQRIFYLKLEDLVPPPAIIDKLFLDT

[4] = molecular target: endogenous full-length Nurr1 (Mus musculus, UniProt Q06219); experiment: qPCR of Nurr1 target gene transcripts; assay type: cell-based; conditions: 24 h
Procedure, shortened: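 Mouse MN9D cells treated with test compound at 10 μM, or over a concentration series, for 24 h. Vehicle was DMSO. mRNA was isolated and Th and Vmat2 transcripts were measured by qPCR. Values were normalized to housekeeping gene Hprt and expressed as fold-change over DMSO-treated cells. Values are from three or more independent measurements ± SD.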

[5] = molecular target: His516Ala mutant Nurr1 LBD (Homo sapiens, UniProt P43354, H516A); experiment: MST binding to His516Ala mutant Nurr1 LBD
[6] = molecular target: T2, Arg563Ala His516Ala double mutant Nurr1 LBD (Homo sapiens, UniProt P43354, H516A/R563A); experiment: MST binding to Arg563Ala/His516Ala double mutant Nurr1 LBD
T2 sequence (P43354 360-595 H516A/R563A limits assumed): T1 sequence (P43354 360-595 R563A limits assumed) with H157A

LBD of RXRα = molecular target: T3, LBD of RXRα (Homo sapiens, UniProt P19793); experiment: Binding to the LBD of RXRα
T3 sequence (P19793 227-458 limits assumed): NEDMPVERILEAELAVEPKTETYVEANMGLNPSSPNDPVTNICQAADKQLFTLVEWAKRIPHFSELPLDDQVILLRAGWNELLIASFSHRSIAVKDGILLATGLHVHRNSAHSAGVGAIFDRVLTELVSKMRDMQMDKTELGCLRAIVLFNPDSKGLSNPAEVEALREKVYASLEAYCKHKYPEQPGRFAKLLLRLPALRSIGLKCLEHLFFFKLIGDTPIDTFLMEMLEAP

[7] = molecular target: full-length Nurr1 (NBRE response element) (Homo sapiens, UniProt P43354); experiment: Luciferase reporter assay, full-length receptor on NBRE response element; assay type: cell-based
[8] = cited from earlier work
zebrafish = conditions: cited from earlier work
[9] = MN9D cells, 10 μM, normalized to Hprt

Chain of Nurr1 ligand binding domain (LBD) (P43354 360-595 limits assumed): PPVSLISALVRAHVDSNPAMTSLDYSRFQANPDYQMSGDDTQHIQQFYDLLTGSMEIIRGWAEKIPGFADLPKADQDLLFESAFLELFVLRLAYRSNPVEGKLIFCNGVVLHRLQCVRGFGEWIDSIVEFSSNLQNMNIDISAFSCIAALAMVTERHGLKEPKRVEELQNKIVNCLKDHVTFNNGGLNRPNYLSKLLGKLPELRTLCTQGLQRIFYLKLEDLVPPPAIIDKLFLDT
Chain of endogenous full-length Nurr1 (Q06219 whole entry): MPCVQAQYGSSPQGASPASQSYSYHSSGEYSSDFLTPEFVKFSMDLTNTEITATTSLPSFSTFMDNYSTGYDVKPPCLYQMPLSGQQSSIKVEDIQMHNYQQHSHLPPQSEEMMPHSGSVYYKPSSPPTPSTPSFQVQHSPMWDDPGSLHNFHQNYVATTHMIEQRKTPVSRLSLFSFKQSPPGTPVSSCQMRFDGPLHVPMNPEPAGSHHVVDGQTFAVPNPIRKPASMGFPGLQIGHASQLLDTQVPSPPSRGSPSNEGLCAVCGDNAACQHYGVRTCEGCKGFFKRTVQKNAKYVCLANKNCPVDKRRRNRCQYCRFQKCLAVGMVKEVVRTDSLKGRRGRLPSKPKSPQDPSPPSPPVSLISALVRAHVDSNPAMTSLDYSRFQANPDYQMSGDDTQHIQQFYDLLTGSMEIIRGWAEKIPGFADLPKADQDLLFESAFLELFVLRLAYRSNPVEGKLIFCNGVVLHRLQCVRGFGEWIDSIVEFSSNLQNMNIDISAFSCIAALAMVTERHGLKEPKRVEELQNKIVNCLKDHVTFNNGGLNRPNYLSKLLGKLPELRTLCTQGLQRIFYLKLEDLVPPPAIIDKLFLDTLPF
Chain of His516Ala mutant Nurr1 LBD (P43354 360-595 H516A limits assumed): as the sequence (P43354 360-595 limits assumed) above, with H157A counted along it
Chain of full-length Nurr1 (NBRE response element) (P43354 whole entry, species assumed): as the sequence (Q06219 whole entry) above, with S131T, S134G, D354E counted along it

Structure (SMILES): Nc1ccc2cc[nH]c2c1 [6-aminoindole]
Cytotoxicity in MN9D cells (MN9D cells): significant cytotoxicity | Chemical stability in solution [1]: autooxidation and polymerization in solution

Structure (SMILES): CCN(CC)Cc1cc(Nc2ccnc3cc(Cl)ccc23)ccc1O [amodiaquine, reference compound]
Kd [2]: 8 ± 1.5 µM

Structure (SMILES): Oc1ccc2cc[nH]c2c1 [6-hydroxyindole]
Cytotoxicity in MN9D cells (MN9D cells): significant cytotoxicity | Chemical stability in solution [1]: autooxidation and polymerization in solution

Structure (SMILES): Oc1cc2cc[nH]c2cc1O [DHI, 5,6-dihydroxyindole]
Chemical stability in solution [8]: readily auto-oxidizes and polymerizes | Expression of th and vmat2 in zebrafish (zebrafish): stimulates the expression of th and vmat2

The next lines start with results.

Binding to Arg563Ala mutant relative to wildtype [3]: eliminated | Th expression, fold-change relative to vehicle (DMSO) [4, 9]: 2.2 fold | Vmat2 expression, fold-change relative to vehicle (DMSO) [4, 9]: 2.5 fold | Binding affinity for His516Ala mutant relative to wildtype [5]: statistically unchanged | Binding to Arg563Ala/His516Ala double mutant relative to wildtype [6]: eliminated
Structure (SMILES): Brc1ccc2[nH]ccc2c1 [5-bromoindole]
Cytotoxicity in MN9D cells (MN9D cells): somewhat toxic to cells under certain conditions (≥10 μM, 24 h)

Saturable binding to the LBD of RXRα (LBD of RXRα): does not exhibit saturable binding | Improvement of affinity relative to wildtype, Arg563Ala mutant [3]: ~ 2 fold | Vmat2 expression, fold-change relative to vehicle (DMSO) [4, 9]: 2.4 fold | Potency in MN9D cells compared with reference ligands ([4]; Th and Vmat2 expression): superior to that of DHI and amodiaquine | Improvement of affinity relative to wildtype, His516Ala mutant [5]: ~ 2 fold | Chemical stability in solution [1]: stable | Activity of Nurr1 in luciferase reporter assay (full-length receptor, NBRE) [7]: stimulates the activity of Nurr1 | Improvement of affinity relative to wildtype, double mutant [6]: ~ 2 fold | Effect of increasing surfactant concentration on affinity for the Nurr1 LBD ([2]; MST binding assay): only has a minor effect | Affinity for the Nurr1 LBD compared with reference ligands ([2]; in vitro and in luciferase reporter assays): comparable to DHI and amodiaquine
Structure (SMILES): Clc1ccc2[nH]ccc2c1 [5-chloroindole]
Cytotoxicity in MN9D cells (MN9D cells): non-cytotoxic; also recorded: not cytotoxic
